“Also recorded” adds a separate entry of the source.
How the values were obtained:
[1] = In vivo metabolism of S807 in rats; design: species or system Sprague-Dawley rats; conditions: male and female pooled rat plasma, 1 h post dose, 200 mg/kg bw oral
[2] = tested on: Chinese hamster ovary cells (CHO-WBL); experiment: In vitro chromosome aberration test, CHO-WBL cells; format: cell-based
[3] = tested on: Sprague-Dawley Rats; experiment: 21-day dose-range finding toxicity study on S807; format: in vivo, Crl:CD(SD)IGS BR rats; conditions: 50, 100, 200 mg/kg bw/day food ad-mix, 21 days
Outline: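 Dose-range finder for the 90-day study. Crl:CD(SD)IGS BR rats, 5/sex/group, received the test compound continuously in the diet at 50, 100 or 200 mg/kg bw/day for 21 days. One group of 5/sex served as control and received the vehicle diet.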

[4] = Dietary exposure estimates; design: species or system human
[5] = tested on: S. typhimurium strains TA98, TA100, TA1535, TA1537 and E. coli strain WP2 uvrA; experiment: Bacterial reverse mutation test; format: cell-based; conditions: 21–5000 μg/plate, plate incorporation and pre-incubation, ±S9
Outline: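 The assay followed OECD Guideline 471 and used S. typhimurium TA98, TA100, TA1535 and TA1537 and E. coli WP2 uvrA. It was run with and without S9 from livers of Aroclor 1254-treated Sprague-Dawley rats. One compound was tested at 21–5000 μg/plate by plate incorporation and pre-incubation. The other was tested at 50–5000 μg/plate in an initial toxicity-mutation test and a confirmatory mutation test.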

[6] = tested on: Sprague-Dawley Rats; experiment: 13-week subchronic toxicity study on S807; format: in vivo, Crl:CD(SD)IGS BR rats; conditions: 2, 10, 20 mg/kg bw/day food ad-mix, 13 weeks
Outline: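 Crl:CD(SD)IGS BR rats, 20/sex/group, were given the test compound in the diet at 0 (control), 2, 10 or 20 mg/kg bw/day for 93 consecutive days.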

[7] = Pharmacokinetics of S807 in rats, single iv or oral dose; format: in vivo, Sprague-Dawley rats; conditions: for AUC(0-t) / Cmax / Tmax / Vd / half-life / clearance / bioavailability: Sprague-Dawley, rat, plasma; for clearance: CL (clearance), iv 1 mg/kg bw; for AUClast Ratio / Cmax Ratio: vs 20 mg/kg bw dose
Outline: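 Sprague-Dawley rats, 4/sex, received a 1 mg/kg bw IV bolus in 20% PEG400/10% ethanol/2% DMSO/68% saline. Sampling was via jugular cannula at pre-dose and 2 min to 8 h. Oral groups (4/sex/group) were gavaged once with 20, 50 or 200 mg/kg bw in 1% methylcellulose and sampled from 15 min to 24 h. Plasma was assayed for parent and metabolites.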

[8] = tested on: Male Swiss albino (CD-1) mice, bone marrow PCEs; experiment: In vivo micronucleus assay in mice, S807
Outline: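 Swiss Albino (CD-1) mice received a single intraperitoneal injection of the test compound as a DMSO solution (132 mg/mL). Range finding used 3/sex/group at 500, 1000 or 2000 mg/kg bw, then added groups at 800 (3/sex) and 700 (3 males). The definitive phase used 175, 350 and 700 mg/kg bw, 21 animals/group. Readouts were bone-marrow mnPCE incidence and PCE/total erythrocyte ratio versus vehicle. Cyclophosphamide was the positive control.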

[9] = In vitro metabolism by rat liver microsomes; format: in vitro ADME, Sprague-Dawley rat; conditions: S807 incubation, relative to S807 at time = 0
[10] = In vitro metabolism by human liver microsomes; format: in vitro ADME; conditions: S807 incubation, relative to S807 at time = 0
[11] = oral gavage 20 mg/kg bw, female
[12] = oral gavage 50 mg/kg bw, female
[13] = oral gavage 200 mg/kg bw, female

With `CCCC(CCC)NC(=O)c1ccc2c(c1)OCO2` [S807, N-(heptan-4-yl)benzo[d][1,3]dioxole-5-carboxamide] the “MS (EIC) Peak Area” value [1] was 29,000,000 cps, the “Chromosome aberration (in vitro), Result” value ([2]; 21–5000 μg/mL, 3 h −S9, 3 h +S9, 18 h −S9) was “did not induce chromosomal aberrations; also recorded: Negative” and the “test article concentration with precipitate in the cell cultures” value ([2]; all conditions) was at least 62 µg/mL. For the same molecule, the Findings [3] was “Lower bw gain in females at 200 mg/kg bw/day; increased liver weight in females at 100 and 200 mg/kg bw/day; histomorphological changes in livers of both male and females at all doses”, the NOEL [3] was under 50 mg/kg bw/day and the “NOEL as times the estimated dietary exposure (mTAMDI)” value ([4]; NOEL 20 mg/kg bw/day) was 2560 times. For the same molecule, the “margin of safety, NOEL vs estimated use” value ([4]; NOEL 20 mg/kg bw/day vs 4.9 μg/kg bw/day) was over 4000 fold, the “Reverse mutation (in vitro), Result” value [5] was “not mutagenic; also recorded: Negative” and the Findings [6] was “No test-article related findings”. For the same molecule, the NOEL [6] was 20 mg/kg bw/day, the AUC(0-t) ([7]; female, iv, 1 mg/kg) was 342 ± 81.4 ng·h/mL and the Cmax ([7]; female, iv, 1 mg/kg) was 949 ± 222 ng/mL. The Tmax ([7]; female, iv, 1 mg/kg) was 0.033 h, the Vd ([7]; female, iv, 1 mg/kg) was 5.61 L/kg and the half-life ([7]; female, iv, 1 mg/kg) was 3.02 ± 0.92 h. For the same molecule, the clearance ([7]; female, iv, 1 mg/kg, female rat) was 47.2 mL/min/kg, the AUC(0-t) ([7]; female, po, 20 mg/kg) was 166 ± 72.2 ng·h/mL and the Cmax ([7]; female, po, 20 mg/kg) was 187 ± 87.6 ng/mL. For the same molecule, the Tmax ([7]; female, po, 20 mg/kg) was 0.25 h, the bioavailability ([7]; female, po, 20 mg/kg) was 2.43% and the half-life ([7]; female, po, 20 mg/kg) was 1.07 ± 0.67 h. It also gave an AUC(0-t) ([7]; female, po, 50 mg/kg) of 1410 ± 1020 ng·h/mL, a Cmax ([7]; female, po, 50 mg/kg) of 529 ± 379 ng/mL and a Tmax ([7]; female, po, 50 mg/kg) of 1 h. For the same molecule, the bioavailability ([7]; female, po, 50 mg/kg) was 8.25%, the half-life ([7]; female, po, 50 mg/kg) was 1.17 ± 0.16 h and the AUC(0-t) ([7]; female, po, 200 mg/kg) was 108000 ± 27900 ng·h/mL. The Cmax ([7]; female, po, 200 mg/kg) was 9150 ± 2410 ng/mL, the Tmax ([7]; female, po, 200 mg/kg) was 3 h and the bioavailability ([7]; female, po, 200 mg/kg) was 158%. The half-life ([7]; female, po, 200 mg/kg) was 2.62 ± 0.2 h, the “CL as % of hepatic blood flow” value ([7]; iv, females) was 85.5% and the “CL as % of hepatic blood flow” value ([7]; iv, males) was 55.6%. It also gave an AUC(0-t) ([7]; male, iv, 1 mg/kg) of 491 ± 33.3 ng·h/mL, a Cmax ([7]; male, iv, 1 mg/kg) of 1110 ± 237 ng/mL and a Tmax ([7]; male, iv, 1 mg/kg) of 0.033 h. The Vd ([7]; male, iv, 1 mg/kg) was 4.63 L/kg, the half-life ([7]; male, iv, 1 mg/kg) was 3.02 ± 0.24 h and the clearance ([7]; male, iv, 1 mg/kg, male rat) was 30.7 mL/min/kg. The AUC(0-t) ([7]; male, po, 20 mg/kg) was 182 ± 70.5 ng·h/mL, the Cmax ([7]; male, po, 20 mg/kg) was 174 ± 95.1 ng/mL and the Tmax ([7]; male, po, 20 mg/kg) was 0.313 h. It also gave a bioavailability ([7]; male, po, 20 mg/kg) of 1.85%, a half-life ([7]; male, po, 20 mg/kg) of 1.14 ± 0.35 h and an AUC(0-t) ([7]; male, po, 50 mg/kg) of 4890 ± 4960 ng·h/mL. It also gave a Cmax ([7]; male, po, 50 mg/kg) of 1270 ± 1170 ng/mL, a Tmax ([7]; male, po, 50 mg/kg) of 1.5 h and a bioavailability ([7]; male, po, 50 mg/kg) of 19.9%. It also gave a half-life ([7]; male, po, 50 mg/kg) of 1.83 ± 0.61 h, an AUC(0-t) ([7]; male, po, 200 mg/kg) of 101000 ± 19500 ng·h/mL and a Cmax ([7]; male, po, 200 mg/kg) of 10500 ± 937 ng/mL. For the same molecule, the Tmax ([7]; male, po, 200 mg/kg) was 4 h, the bioavailability ([7]; male, po, 200 mg/kg) was 103% and the half-life ([7]; male, po, 200 mg/kg) was 2.49 ± 0.07 h. For the same molecule, the “AUClast Ratio” value [7, 11] was 1, the “Cmax Ratio” value [7, 11] was 1 and the “AUClast Ratio” value ([7]; oral gavage 20 mg/kg bw, male) was 1. For the same molecule, the “Cmax Ratio” value ([7]; oral gavage 20 mg/kg bw, male) was 1, the “AUClast Ratio” value [7, 12] was 8.49 and the “Cmax Ratio” value [7, 12] was 2.83. The “AUClast Ratio” value ([7]; oral gavage 50 mg/kg bw, male) was 26.9, the “Cmax Ratio” value ([7]; oral gavage 50 mg/kg bw, male) was 7.30 and the “AUClast Ratio” value [7, 13] was 651. The “Cmax Ratio” value [7, 13] was 48.9, the “AUClast Ratio” value ([7]; oral gavage 200 mg/kg bw, male) was 555 and the “Cmax Ratio” value ([7]; oral gavage 200 mg/kg bw, male) was 60.3. The “Micronucleus formation (in vivo), Result” value ([8]; 175, 350, 700 mg/kg bw (ip)) was “neither clastogenic nor aneugenic; also recorded: Negative”, the “dose groups with deaths within 48 h of treatment” value ([8]; range finding, ip) was at least 800 mg/kg bw and the “% MS (EIC) Peak Area” value ([9]; 10 min) was 70.0%. The “% MS (EIC) Peak Area” value ([9]; 20 min) was 34.0%, the “% MS (EIC) Peak Area” value ([10]; 10 min) was 89.4% and the “% MS (EIC) Peak Area” value ([10]; 20 min) was 80.8%. The “% MS (EIC) Peak Area” value ([10]; 60 min) was 65.0%.

Source: paper PMC5616206 (Toxicology Reports, 2016)
